Sampled rows, rich in hits. Any-hit rate of the full collection: about 1.9%.
NPY-Y2 antag: blocks the human neuropeptide Y Y2 receptor; NPY-Y2 expressing cells, antagonist mode; hit rate 0.99% among 140,000; P49146; inhibition, % at 2.7 µM; in the data active = inhibition above about 17%
NPY1 pot ag: human NPY-Y1 potentiation or agonism, primary screen; activation, % at 3.6 µM; hit rate 0.37% among 220,000; P25929; AID 1304; NPY-Y1 expressing cells, potentiator/agonist activation; in the data active = activation above about 33%, passing the limit was not always enough;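 also: cells stimulated with NPY at EC10 then isoproterenol at EC100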
Target sequence (P25929 whole entry, looked up): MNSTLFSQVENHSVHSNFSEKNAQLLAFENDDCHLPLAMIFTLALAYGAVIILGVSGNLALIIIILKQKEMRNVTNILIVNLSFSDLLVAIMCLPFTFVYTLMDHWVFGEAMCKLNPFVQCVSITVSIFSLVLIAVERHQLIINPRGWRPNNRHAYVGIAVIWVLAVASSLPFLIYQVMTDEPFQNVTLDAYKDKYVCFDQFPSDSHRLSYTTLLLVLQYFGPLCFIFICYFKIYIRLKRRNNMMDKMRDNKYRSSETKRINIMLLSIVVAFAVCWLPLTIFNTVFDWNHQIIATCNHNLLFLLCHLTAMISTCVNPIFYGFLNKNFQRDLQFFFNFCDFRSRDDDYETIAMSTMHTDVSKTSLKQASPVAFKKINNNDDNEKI
NPY Y1 blocker: antagonists of human neuropeptide Y receptor Y1; HEK293-CNG Y1 cells, membrane potential fluorescence; NPY at EC95, then isoproterenol; inhibition, % at 3.6 µM; hit rate 1% among 200,000; AID 1040;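 active = inhibition above the campaign mean inhibition of all tested compounds plus 3 SD, cut at about 20% in these data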
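Benchmarks – high control isoproterenol alone, low control NPY with isoproterenol · Material – HEK293 Y1/CNG channel cell line · Times – dye 3 h, compound 60 min room temperature, stimulation 45 min · Probe or stimulus – NPY (25 nM), isoproterenol (1 µM), Ro 20-1724 (25 µM) · Evaluation – % inhibition of NPY effect · Signal – fluorescence, membrane potential probe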
NPY2 pot ag: human NPY-Y2 potentiation or agonism, primary screen; P49146; cells expressing NPY-Y2, potentiator/agonist read-out; activation, % at 3.6 µM; hit rate 0.45% among 220,000; AID 1359; in the data active = activation above about 27%;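 also: cells stimulated with NPY near EC25 plus isoproterenol at EC100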
Each line names hits and unclear results; the compound was inactive in the other large screens; ! = not active in a repeat.

CC1CC(C)CN(c2oc(-c3ccco3)nc2C#N)C1 (stereo not given)	NPY-Y2 antag 27, NPY Y1 blocker 24
CCCNC(=S)N1CC2(C)CN(C(=O)C(=O)OCC)CC(C)(C1)C2=O	none (no result: NPY-Y2 antag)
C=CCc1ccccc1OCC(O)CNC(C)C (stereo not given)	NPY1 pot ag 116, NPY2 pot ag 103
O=[N+]([O-])c1cc(C(F)(F)F)cc([N+](=O)[O-])c1NCCNC(=S)Nc1cccc(F)c1	none (no result: NPY-Y2 antag, NPY Y1 blocker)
C=CCc1ccccc1OCC(O)CN1CCN(c2ccccc2F)CC1 (stereo not given)	NPY1 pot ag 95, NPY2 pot ag 87
CCn1c(CNc2ccc(Cl)cc2)nnc1SCC#N	none (no result: NPY-Y2 antag)
CCC1(CC)Cc2ccccc2C(C2=C(O)CC(C)(C)CC2=O)=N1	none
Cc1cc(C)c(C(=O)Nc2ccc(Br)c(C(F)(F)F)c2)c(C)c1	NPY-Y2 antag 30, NPY Y1 blocker 28
CCOC(=O)c1sc(NC(=O)CSc2n[nH]c(CC(C)C)n2)nc1C	none
COc1ccccc1N=c1oc2cc(O)ccc2cc1C(=O)NCC1CCCO1 (stereo not given)	NPY-Y2 antag 21, NPY Y1 blocker 24
COCCn1c(C)cc(C(=O)CSc2cc(C)c3ccc(OC)cc3n2)c1C	none
CCOC(=O)c1[nH]c(C)c(C(=O)N2CCN(c3ccccc3)CC2)c1C	none
CCCOc1ccc2ccccc2c1/C=N/n1c(C)nnc1-n1nc(C)cc1C	NPY-Y2 antag 26, NPY Y1 blocker 29
COC(=O)Cc1c[nH]c2cccc(OCC(O)CN(Cc3ccc([N+](=O)[O-])cc3)C(C)(C)C)c12 (stereo not given)	NPY1 pot ag 107, NPY2 pot ag 103
C=CCn1c(SCc2cc(C(C)=O)ccc2OCC)nc2ccccc2c1=O	NPY-Y2 antag 25, NPY Y1 blocker 27
CC1Cc2ccccc2N1C(=O)Cn1cnc2ccccc21 (stereo not given)	none (no result: NPY-Y2 antag)
O=C(O)C1CCN(c2nc(-c3ccccc3)nc3c2oc2ccccc23)CC1	none
O=C(OC1C2CCC1C1CN(CCc3ccccc3)CC12)c1ccccc1 (stereo not given)	NPY-Y2 antag 42, NPY Y1 blocker 44
O=C(c1ccc2c(c1)OCO2)C1CCCN(Cc2cc(F)ccc2-n2cccn2)C1 (stereo not given)	none (no result: NPY-Y2 antag)
CCCCNC(=O)c1onc(CSc2ccccc2CC)c1C(=O)O	NPY Y1 blocker 21
O=C(Nc1cc(Cl)cc(Cl)c1)C(c1ccccc1)N1CCCCC1 (stereo not given)	NPY-Y2 antag 20, NPY Y1 blocker 30
Cc1cccn2c(CNCC3(c4ccccc4)CCCC3)c(C(=O)N3CCOCC3)nc12	NPY Y1 blocker 20 (no result: NPY-Y2 antag)
COc1ccc(S(=O)(=O)N2CCCN(CC(=O)Nc3ccc(OC)c(Cl)c3)CC2)cc1	NPY-Y2 antag 18, NPY Y1 blocker 38
CCCCNC(=O)N1CCc2ccccc2C1	none
CCCCn1c(SCC(=O)Nc2cc(C(F)(F)F)cc(C(F)(F)F)c2)nnc1C(CC)N(C)C (stereo not given)	none
COc1ccc(C(C)=O)cc1CSc1nc2ccccc2c(=O)n1-c1ccccc1	none
COc1cc2c(cc1NC(=O)c1ccccc1F)CCCC2	none
NS(=O)(=O)c1cccc(NC(=O)COC(=O)C2(c3cccc(F)c3)CCCC2)c1	none
CC(C)(C)c1ccc(-n2nc(C#N)c(Cl)cc2=O)cc1	NPY1 pot ag 67, NPY2 pot ag 61 (no result: NPY-Y2 antag)
Cc1ccc2nc(NC(=O)c3cc(-c4ccco4)nc4ccccc34)sc2c1	NPY-Y2 antag 56, NPY Y1 blocker 54
CC1CCCC(NC(=O)COC(=O)CCc2ccccc2)C1C (stereo not given)	none (no result: NPY-Y2 antag)
COc1ccc(NC(=O)/C(C#N)=C/c2ccc(Sc3nncn3C)c([N+](=O)[O-])c2)cc1	none (no result: NPY-Y2 antag)
COc1ccccc1N1CCN(CC(O)COc2cccc3ccccc23)CC1 (stereo not given)	NPY1 pot ag 88, NPY2 pot ag 66!
COc1ccc(OC)c(-c2[nH]nc3c2C(c2ccco2)C(C#N)=C(N)O3)c1 (stereo not given)	NPY-Y2 antag 28, NPY Y1 blocker 48
COc1ccc(C(=O)C2CCCN(Cc3ccc4nonc4c3)C2)c(OC)c1 (stereo not given)	none (no result: NPY-Y2 antag)
O=C(CSc1nnc(-c2cccnc2)n1-c1ccc(SC(F)F)cc1)N1CCCc2ccccc21	NPY-Y2 antag 19
Cc1ccc(-c2[nH]nc3c2C(c2ccoc2)C(C#N)=C(N)O3)cc1C (stereo not given)	NPY-Y2 antag 87, NPY Y1 blocker 110
CN1CCCC(CC2Oc3ccccc3Sc3ccccc32)C1 (stereo not given)	none
S=c1nc(-c2ccccc2)n(Cc2ccco2)c2c1CCCC2	NPY Y1 blocker 29
O=C(NS(=O)(=O)Oc1ccc(Cl)cc1)OC[C@@H]1CCCN2CCCC[C@H]12	none
C=C1c2ccccc2NC(=S)N1Cc1ccc2c(c1)OCO2	none (no result: NPY-Y2 antag)
NC(N)=Nc1nc2ccc(Cl)cc2c(=O)[nH]1	none (no result: NPY-Y2 antag)
Cc1ccnc(NC(=O)CCC2CCCCC2)c1	NPY-Y2 antag 20, NPY Y1 blocker 23

Source: PubChem
